# Results of several laboratories.
# Protocols differ between the studies behind these lines.
# Organism: Severe acute respiratory syndrome coronavirus 2
SMILES,assay,test system,setting,quantity,value
OCCN1CCN(CCCN2c3ccccc3C=Cc3ccccc32)CC1,viral replication,Vero C1008,,IC50,10 µM
C=C[C@@](C)(/C=C/c1ccc(O)cc1)CCC=C(C)C,cytopathic effect,Vero C1008,3.125 µM,inhibition,0%
Cn1c(C(=O)Nc2ccc(Cl)cc2)cc2c(=O)n3ccccc3nc21,viral replication,Vero,1 nM,inhibition,5.41%
CCN(CCO)CCCC(C)Nc1ccnc2cc(Cl)ccc12 (stereo not shown),"viral replication, inhibitor",Huh-7,,IC50,> 2 µM
OC(CCN1CCCCC1)(c1ccccc1)C1CCCCC1 (stereo not shown),viral replication,Vero C1008,,IC50,8.91 µM
CCC(CC)COC(=O)[C@H](C)N[P@](=O)(OC[C@H]1O[C@@](C#N)(c2ccc3c(N)ncnn23)[C@H](O)[C@@H]1O)Oc1ccccc1,"viral replication, inhibitor",Huh-7,,IC50,0.006 µM
CCCCCCCCCCCCCCCCOCCCOP(=O)(O)OC[C@H]1O[C@@](C#N)(c2ccc3c(N)ncnn23)[C@H](O)[C@@H]1O,"viral replication, inhibitor, qPCR",Vero C1008,48 h,EC90,0.73 µM
N#Cc1ccc2[nH]cc(CCCCN3CCN(c4ccc5oc(C(=N)Cl)cc5c4)CC3)c2c1,"viral replication, inhibitor",Huh-7,,IC50,> 2 µM
N#C[C@@]1(c2ccc3c(N)ncnn23)O[C@H](CO)[C@@H](O)[C@H]1O,"viral replication, inhibitor, qPCR",Vero C1008,,EC50,0.38 µM
Cn1cnc(Cn2c(=O)[nH]/c(=N\c3cc4cn(C)nc4cc3Cl)n(Cc3cc(F)c(F)cc3F)c2=O)n1,"viral replication, inhibitor, qPCR",,48 h,EC50,0.023 µM
CCCN(CCC)c1cc(C)nc2c(-c3cnc(N(C)C)cc3C)c(C)nn12,"viral replication, inhibitor",Vero C1008,1 µM,inhibition,60%
Cc1cccc(C)c1OCC(=O)N[C@@H](Cc1ccccc1)[C@@H](O)C[C@H](Cc1ccccc1)NC(=O)[C@H](C(C)C)N1CCCNC1=O,"viral replication, inhibitor",Vero C1008,,EC50,< 100 µM
Cc1cc(NC(=O)c2cc3c(=O)n4cccc(C)c4nc3n2C)ccc1Br,viral replication,Vero,1 µM,inhibition,74.7%
CN(C)CCC=C1c2ccccc2CCc2ccccc21,viral replication,Vero C1008,,IC50,2.82 µM
c1ccc([C@H]2CN3CCSC3=N2)cc1,"viral replication, inhibitor",Huh-7,,IC50,> 2 µM
CCCCCCCCCCCCCCCCCCOC[C@H](COP(=O)(O)OC[C@H]1O[C@@](C#N)(c2ccc3c(N)ncnn23)[C@H](O)[C@@H]1O)OCc1ccccc1,"viral replication, inhibitor, qPCR",Vero C1008,48 h,EC90,0.16 µM
CN(CCc1ccc(Cl)c(Cl)c1)CCN1CCCC1,"viral replication, inhibitor",A549-ACE2,,IC50,1.48 µM
CCCCCCCCCCCCCCCCCCOCCOP(=O)(O)OC[C@H]1O[C@@](C#N)(c2ccc3c(N)ncnn23)[C@H](O)[C@@H]1O,"viral replication, inhibitor, qPCR",Vero C1008,,EC50,0.3 µM
COc1ccc(CCN(C)CCCC(C#N)(c2ccc(OC)c(OC)c2)C(C)C)cc1OC (stereo not shown),"viral replication, inhibitor",Huh-7,,IC50,0.534 µM
CCC(CC)COC(=O)[C@H](C)N[P@](=O)(OC[C@H]1O[C@@](C#N)(c2ccc3c(N)ncnn23)[C@H](O)[C@@H]1O)Oc1ccccc1,viral replication,Vero,10 µM,inhibition,98%
CCN(CC)CCCC(C)Nc1ccnc2cc(Cl)ccc12 (stereo not shown),"viral replication, inhibitor",A549-ACE2,,IC50,0.912 µM
N[C@@H](Cc1cc(I)c(Oc2cc(I)c(O)c(I)c2)c(I)c1)C(=O)O,"plaque formation, inhibitor",Vero C1008,,EC50,7 µM
O=C(O[C@@H]1Cc2c(O)cc(O)cc2O[C@@H]1c1cc(O)c(O)c(O)c1)c1cc(O)c(O)c(O)c1,cytopathic effect,Vero C1008,0.7812 µM,inhibition,0%
CC1=NN(c2ccccc2)C(=O)C1,"viral replication, inhibitor",Huh-7,,IC50,> 2 µM
O=C(Nc1ccccc1F)c1cc2c(=O)n3ccccc3nc2n1Cc1ccccc1,viral replication,Vero,0.1 µM,inhibition,87.2%
CCOC(=O)c1ncc2[nH]c3cccc(OC(C)C)c3c2c1C,"viral replication, inhibitor",Vero C1008,1 µM,inhibition,40.6%
Fc1ccc(C(OCCN2CCN(CCCc3ccccc3)CC2)c2ccc(F)cc2)cc1,"viral replication, inhibitor",A549-ACE2,,IC50,6.03 µM
CCC(CC)COC(=O)[C@H](C)N[P@](=O)(OC[C@H]1O[C@@](C#N)(c2ccc3c(N)ncnn23)[C@H](O)[C@@H]1O)Oc1ccccc1,"viral replication, inhibitor, qPCR",Vero C1008,,EC50,1.13 µM
O=C(/C=C/c1ccc(O)c(O)c1/C=C/c1ccc(O)c(O)c1)O[C@H](Cc1ccc(O)c(O)c1)C(=O)O,"cytopathic effect, inhibitor",Vero C1008,1.562 µM,inhibition,0%
O=C(O)c1c(Nc2cccc(F)c2)[nH]c2cc(Cl)ccc2c1=O,"viral entry, inhibitor",NCI-H1299,pseudovirus,EC50,0.69 µM
CCc1ccc(NC(=O)c2cc3c(=O)n4ccccc4nc3n2C)cc1,viral replication,Vero,10 µM,inhibition,95%
CCCN(CCC)CCc1ccc(OC)c(OCCc2ccccc2)c1,viral replication,Vero C1008,,IC50,3.89 µM
Cn1c(C(=O)Nc2ccc3c(c2)OCCO3)cc2c(=O)n3ccccc3nc21,viral replication,Vero,0.1 µM,inhibition,37.7%
CC(C)=CCc1c(O)ccc(C(=O)/C=C/c2ccc(O)cc2)c1O,cytopathic effect,Vero C1008,12.5 µM,inhibition,0%
Cc1ccc(NC(=O)c2cc3c(=O)n4cccc(C)c4nc3n2C)cc1Cl,viral replication,Vero,10 µM,inhibition,94.8%
COc1ccc(C[C@@H]2c3cc(Oc4cc(C[C@@H]5c6cc(O)c(OC)cc6CCN5C)ccc4O)c(OC)cc3CCN2C)cc1,cytopathic effect,Vero C1008,1.562 µM,inhibition,0%
Cc1cccc(CN2CCN(C(c3ccccc3)c3ccc(Cl)cc3)CC2)c1 (stereo not shown),viral replication,Vero C1008,,IC50,1.35 µM
